The text below walks through data of ChEMBL document CHEMBL1212913, “Quinazolin-4-one derivatives: A novel class of noncompetitive NR2C/D subunit-selective N-methyl-D-aspartate receptor antagonists” (J Med Chem, 2010).

Each structure is given as a SMILES string.

For assay [1], the species on record is Rattus norvegicus. Kind of assay: Selectivity ratio of IC50 for rat recombinant GLuR1 to IC50 for rat recombinant NR1-NR2D receptor. The essentials:
(§1)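 Ratio of fitted IC50 values, either NR2A/NR2D or GluR1/NR2D, from two-electrode voltage-clamp Hill fits in oocytes. Where noted, calculated from IC50 values rounded to the nearest μM.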

Assay [2] addresses Ionotropic glutamate receptor NMDA 1/2D (Rattus norvegicus, UniProt P35439+Q62645). In words: Antagonist activity at rat recombinant NR1-NR2D receptor expressed in Xenopus oocytes at holding potential of -40mV by two-electrode voltage-clamp electrophysiology. In kind it is functional, cell-based, Oocyte. The essentials: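 Oocytes expressing rat NR1-1a with NR2A, NR2B, NR2C or NR2D, clamped at −40 mV in Ba2+/HEPES recording solution pH 7.4, 23°C. Current evoked by 100 μM glutamate plus 30 μM glycine. Final DMSO 0.05-0.5%, 5-7 inhibitor concentrations, ≥4 oocytes each. IC50 from Hill fit of normalized mean composite data. Some NR2A oocytes given BAPTA-AM or K-BAPTA.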
A general note: Two-electrode voltage clamp is typically applied to oocytes expressing channels or transporters.

The next assay deals with Glutamate receptor 1 (Rattus norvegicus, UniProt P19490). Kind of assay: Antagonist activity at rat recombinant GLuR1 expressed in Xenopus oocytes assessed as inhibition of glutamate-induced current by two-electrode voltage-clamp electrophysiology. In kind it is functional, cell-based, Oocyte. The gist of the method:
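Two-electrode voltage clamp at −40 mV on Xenopus oocytes expressing rat GluR1, perfused with 90 NaCl, 1.0 KCl, 0.5 BaCl2, 0.005 EDTA, 10 HEPES (mM), pH 7.4, 23°C; activated by 100 μM glutamate. From 20 mM DMSO stocks, 5-7 concentrations, ≥4 oocytes each. Hill fit to mean composite curves normalized to control, minimum usually fixed at 0. Response >75% at 100 μM reported as >300 μM.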

Assay [3] deals with Glutamate NMDA receptor; Grin1/Grin2b (Rattus norvegicus, UniProt P35439+Q00960). In words: Antagonist activity at rat recombinant NR1-NR2B receptor expressed in Xenopus oocytes at holding potential of -40mV by two-electrode voltage-clamp electrophysiology. It is filed as functional, cell-based, Oocyte. The settings on record: read-out: IC50. The gist of the method: (§2)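 Oocytes expressing rat NR1-1a with NR2A, NR2B, NR2C or NR2D, clamped at −40 mV in Ba2+/HEPES recording solution pH 7.4, 23°C. Current evoked by 100 μM glutamate plus 30 μM glycine. Final DMSO 0.05-0.5%, 5-7 inhibitor concentrations, ≥4 oocytes each. IC50 from Hill fit of normalized mean composite data. […] Some NR2A oocytes given BAPTA-AM or K-BAPTA.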
Sequence of Glutamate NMDA receptor; Grin1/Grin2b (Q00960 whole entry, other chains not shown): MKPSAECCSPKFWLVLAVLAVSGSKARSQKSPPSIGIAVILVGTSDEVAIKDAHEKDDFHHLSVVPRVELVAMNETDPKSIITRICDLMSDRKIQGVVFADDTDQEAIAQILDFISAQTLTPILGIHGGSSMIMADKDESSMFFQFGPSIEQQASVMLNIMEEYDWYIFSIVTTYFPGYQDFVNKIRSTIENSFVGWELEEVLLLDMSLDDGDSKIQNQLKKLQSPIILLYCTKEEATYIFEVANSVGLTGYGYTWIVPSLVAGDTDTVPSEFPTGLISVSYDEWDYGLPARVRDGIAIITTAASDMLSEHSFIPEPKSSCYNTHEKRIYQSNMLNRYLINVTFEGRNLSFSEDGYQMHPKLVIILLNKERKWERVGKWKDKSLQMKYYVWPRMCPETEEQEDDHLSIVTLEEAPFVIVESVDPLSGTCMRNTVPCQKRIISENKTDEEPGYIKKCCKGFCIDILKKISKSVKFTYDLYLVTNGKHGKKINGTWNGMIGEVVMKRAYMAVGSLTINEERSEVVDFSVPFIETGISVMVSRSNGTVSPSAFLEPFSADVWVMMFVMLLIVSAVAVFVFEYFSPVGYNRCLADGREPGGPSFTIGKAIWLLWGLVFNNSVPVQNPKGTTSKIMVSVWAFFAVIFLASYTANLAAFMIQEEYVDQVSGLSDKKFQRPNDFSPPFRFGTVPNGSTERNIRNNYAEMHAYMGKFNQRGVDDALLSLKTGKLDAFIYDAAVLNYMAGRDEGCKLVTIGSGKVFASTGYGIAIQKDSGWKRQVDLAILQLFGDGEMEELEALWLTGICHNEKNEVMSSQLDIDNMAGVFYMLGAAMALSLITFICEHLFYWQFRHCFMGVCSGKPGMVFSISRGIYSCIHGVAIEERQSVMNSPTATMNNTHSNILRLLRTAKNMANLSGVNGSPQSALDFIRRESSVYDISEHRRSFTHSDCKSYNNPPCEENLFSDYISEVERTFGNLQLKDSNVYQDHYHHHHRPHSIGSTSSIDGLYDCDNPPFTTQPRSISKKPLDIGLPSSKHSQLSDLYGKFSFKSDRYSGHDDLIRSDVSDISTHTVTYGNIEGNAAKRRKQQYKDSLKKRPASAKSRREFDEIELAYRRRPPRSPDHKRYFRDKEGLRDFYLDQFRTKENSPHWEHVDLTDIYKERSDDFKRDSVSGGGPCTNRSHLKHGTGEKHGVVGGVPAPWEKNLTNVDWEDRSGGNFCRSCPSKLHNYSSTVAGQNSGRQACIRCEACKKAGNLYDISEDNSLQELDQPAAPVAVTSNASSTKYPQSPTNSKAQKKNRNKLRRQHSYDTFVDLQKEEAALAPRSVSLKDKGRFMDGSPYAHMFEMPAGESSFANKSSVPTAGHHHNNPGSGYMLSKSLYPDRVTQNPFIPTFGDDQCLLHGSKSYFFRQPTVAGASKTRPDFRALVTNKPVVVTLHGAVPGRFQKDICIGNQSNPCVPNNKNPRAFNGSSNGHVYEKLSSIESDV

The species entered for assay [4] is Rattus norvegicus. Kind of assay: Selectivity ratio of IC50 for rat recombinant NR1-NR2A receptor to IC50 for rat recombinant NR1-NR2D receptor. The essentials:
as §1

Assay [5] concerns the target Glutamate NMDA receptor; Grin1/Grin2c (Rattus norvegicus, UniProt P35439+Q00961). In words: Antagonist activity at rat recombinant NR1-NR2C receptor expressed in Xenopus oocytes at holding potential of -40mV by two-electrode voltage-clamp electrophysiology. In kind it is functional, cell-based, Oocyte. The essentials: as §2
Assay [6] concerns the target Glutamate NMDA receptor; Grin1/Grin2a (Rattus norvegicus, UniProt P35439+Q00959). In words: Antagonist activity at rat recombinant NR1-NR2A receptor expressed in Xenopus oocytes at holding potential of -40mV by two-electrode voltage-clamp electrophysiology. In kind it is functional, cell-based, Oocyte. As to conditions: read-out: IC50. The gist of the method:
as §2

Sequence of Glutamate NMDA receptor; Grin1/Grin2c (Q00961 whole entry, other chains not shown): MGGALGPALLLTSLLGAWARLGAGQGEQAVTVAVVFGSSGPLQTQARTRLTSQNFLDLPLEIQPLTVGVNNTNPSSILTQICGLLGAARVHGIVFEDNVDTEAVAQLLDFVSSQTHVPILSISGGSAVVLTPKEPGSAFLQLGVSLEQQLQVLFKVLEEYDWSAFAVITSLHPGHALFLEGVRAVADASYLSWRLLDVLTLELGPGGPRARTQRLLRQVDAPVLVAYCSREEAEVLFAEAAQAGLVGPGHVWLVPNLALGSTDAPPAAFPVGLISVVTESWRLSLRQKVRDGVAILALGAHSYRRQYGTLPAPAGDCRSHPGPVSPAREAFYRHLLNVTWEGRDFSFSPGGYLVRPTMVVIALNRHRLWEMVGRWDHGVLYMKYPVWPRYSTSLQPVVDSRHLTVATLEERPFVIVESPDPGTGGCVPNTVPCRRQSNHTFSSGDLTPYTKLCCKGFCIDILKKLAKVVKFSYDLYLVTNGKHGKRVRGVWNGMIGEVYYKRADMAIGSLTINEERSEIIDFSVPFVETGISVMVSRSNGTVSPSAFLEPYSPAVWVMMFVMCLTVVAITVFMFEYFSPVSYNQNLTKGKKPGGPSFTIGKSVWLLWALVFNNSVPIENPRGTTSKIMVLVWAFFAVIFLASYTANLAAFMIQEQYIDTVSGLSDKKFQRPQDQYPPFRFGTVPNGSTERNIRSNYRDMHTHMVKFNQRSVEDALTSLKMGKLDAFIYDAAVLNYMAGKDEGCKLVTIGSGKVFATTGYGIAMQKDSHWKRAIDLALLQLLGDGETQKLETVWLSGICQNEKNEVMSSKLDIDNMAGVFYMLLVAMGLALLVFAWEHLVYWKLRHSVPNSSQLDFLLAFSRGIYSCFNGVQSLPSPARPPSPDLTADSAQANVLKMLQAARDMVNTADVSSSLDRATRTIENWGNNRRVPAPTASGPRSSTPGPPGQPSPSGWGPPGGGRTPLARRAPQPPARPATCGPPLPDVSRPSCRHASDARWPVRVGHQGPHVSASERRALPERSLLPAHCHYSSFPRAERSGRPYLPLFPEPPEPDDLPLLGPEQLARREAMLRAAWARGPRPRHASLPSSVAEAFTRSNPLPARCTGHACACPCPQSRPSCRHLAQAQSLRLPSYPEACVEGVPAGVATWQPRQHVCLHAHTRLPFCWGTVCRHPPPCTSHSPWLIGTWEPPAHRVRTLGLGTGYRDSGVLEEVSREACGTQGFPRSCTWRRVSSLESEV
Sequence of Glutamate receptor 1 (P19490 whole entry, the tested form may be a part): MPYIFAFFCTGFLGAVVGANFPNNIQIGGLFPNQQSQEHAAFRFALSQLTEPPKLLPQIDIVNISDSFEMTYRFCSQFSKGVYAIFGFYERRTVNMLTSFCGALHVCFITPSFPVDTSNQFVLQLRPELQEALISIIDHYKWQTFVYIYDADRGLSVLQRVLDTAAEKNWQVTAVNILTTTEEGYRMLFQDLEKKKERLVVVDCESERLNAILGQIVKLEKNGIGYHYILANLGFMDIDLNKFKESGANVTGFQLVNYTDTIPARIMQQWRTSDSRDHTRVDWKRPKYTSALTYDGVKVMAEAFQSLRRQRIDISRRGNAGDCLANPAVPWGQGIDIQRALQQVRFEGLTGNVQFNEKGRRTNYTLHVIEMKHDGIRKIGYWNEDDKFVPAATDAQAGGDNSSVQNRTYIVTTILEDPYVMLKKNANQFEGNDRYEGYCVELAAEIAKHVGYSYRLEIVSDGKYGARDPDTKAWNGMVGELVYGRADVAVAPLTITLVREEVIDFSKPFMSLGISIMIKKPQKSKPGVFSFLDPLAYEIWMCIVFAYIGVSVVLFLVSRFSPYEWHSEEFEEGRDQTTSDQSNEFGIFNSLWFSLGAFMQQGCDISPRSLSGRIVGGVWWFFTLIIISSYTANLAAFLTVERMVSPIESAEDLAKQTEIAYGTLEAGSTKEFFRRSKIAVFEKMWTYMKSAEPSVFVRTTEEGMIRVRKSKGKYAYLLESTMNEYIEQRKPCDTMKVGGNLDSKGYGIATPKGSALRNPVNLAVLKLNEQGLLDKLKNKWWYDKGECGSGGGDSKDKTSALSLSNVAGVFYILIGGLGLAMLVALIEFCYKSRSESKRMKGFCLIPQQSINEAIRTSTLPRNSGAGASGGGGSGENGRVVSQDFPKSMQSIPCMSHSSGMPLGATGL
Sequence of Ionotropic glutamate receptor NMDA 1/2D (Q62645 whole entry, other chains not shown): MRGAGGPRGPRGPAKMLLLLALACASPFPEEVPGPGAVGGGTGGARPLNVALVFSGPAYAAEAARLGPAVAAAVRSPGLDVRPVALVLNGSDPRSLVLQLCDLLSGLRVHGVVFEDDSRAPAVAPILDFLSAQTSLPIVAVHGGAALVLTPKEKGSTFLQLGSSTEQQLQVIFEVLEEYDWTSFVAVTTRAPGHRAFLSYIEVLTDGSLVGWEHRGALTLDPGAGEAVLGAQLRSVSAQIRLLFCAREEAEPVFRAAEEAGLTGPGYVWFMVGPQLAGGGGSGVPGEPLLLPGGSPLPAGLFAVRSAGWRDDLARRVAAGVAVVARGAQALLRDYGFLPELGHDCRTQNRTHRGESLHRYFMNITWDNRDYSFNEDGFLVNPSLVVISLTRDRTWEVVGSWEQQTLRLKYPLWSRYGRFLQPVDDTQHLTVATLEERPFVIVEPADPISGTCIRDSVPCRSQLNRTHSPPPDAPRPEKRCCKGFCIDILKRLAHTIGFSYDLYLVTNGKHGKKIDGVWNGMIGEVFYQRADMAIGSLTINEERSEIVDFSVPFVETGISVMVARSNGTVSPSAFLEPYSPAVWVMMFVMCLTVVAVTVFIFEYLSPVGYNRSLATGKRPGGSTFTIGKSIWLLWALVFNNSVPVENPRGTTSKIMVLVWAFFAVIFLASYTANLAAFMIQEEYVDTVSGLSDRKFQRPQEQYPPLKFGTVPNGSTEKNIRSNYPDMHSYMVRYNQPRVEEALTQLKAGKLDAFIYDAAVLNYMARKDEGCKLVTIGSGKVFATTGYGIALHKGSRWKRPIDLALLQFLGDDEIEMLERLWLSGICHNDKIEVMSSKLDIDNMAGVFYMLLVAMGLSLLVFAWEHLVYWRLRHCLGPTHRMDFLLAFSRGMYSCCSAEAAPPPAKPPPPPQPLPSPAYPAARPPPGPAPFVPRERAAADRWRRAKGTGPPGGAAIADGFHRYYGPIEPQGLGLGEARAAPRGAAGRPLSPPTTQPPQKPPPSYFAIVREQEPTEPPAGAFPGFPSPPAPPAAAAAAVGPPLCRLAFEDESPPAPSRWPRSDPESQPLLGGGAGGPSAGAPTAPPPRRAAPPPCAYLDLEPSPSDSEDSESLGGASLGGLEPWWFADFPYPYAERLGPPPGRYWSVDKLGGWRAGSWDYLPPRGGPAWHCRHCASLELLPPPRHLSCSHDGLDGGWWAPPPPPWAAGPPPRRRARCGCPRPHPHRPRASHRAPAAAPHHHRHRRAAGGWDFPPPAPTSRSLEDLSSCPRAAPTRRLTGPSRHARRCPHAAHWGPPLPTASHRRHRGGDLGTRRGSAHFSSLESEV

In general, IC50 refers to the concentration that inhibits the measured activity by half. As for `CN(C)c1ccc(/C=C/c2nc3ccccc3c(=O)n2-c2ccc(C(=O)O)cc2)cc1`, the Ratio IC50 in the assay listed under Rattus norvegicus [1] and in the assay filed under Rattus norvegicus [4] was greater than 5 in each case. Besides, the half-maximal inhibitory concentration (IC50) in assay [2] is 53 µM; at Glutamate receptor 1 it was greater than 300 µM; in assay [3], greater than 300 µM; in assay [5] it was 63 µM; in assay [6], greater than 300 µM.
As for `COc1cccc(/C=C/c2nc3ccccc3c(=O)n2-c2ccc(C(=O)O)cc2)c1`, the Ratio IC50 in the assay filed under Rattus norvegicus [1] and in the assay filed under Rattus norvegicus [4] was 3 each time. In addition, the IC50 in assay [2] was determined as 9 µM; at Glutamate receptor 1, 27 µM; in assay [3] it was 36 µM; in assay [6] it was 24 µM.
On to `O=C(O)c1ccc(-n2c(/C=C/c3cccc([N+](=O)[O-])c3)nc3c(Cl)cc(Cl)cc3c2=O)cc1`, for which the figures for the Ratio IC50 in the assay filed under Rattus norvegicus [1] and in the assay filed under Rattus norvegicus [4] were 30 and 22, respectively. In addition, the IC50 in assay [2] was 10 µM; at Glutamate receptor 1 it was greater than 300 µM; in assay [3], 109 µM; in assay [5] it was 16 µM; in assay [6], 224 µM.
For the compound `O=C(O)c1ccc(-n2c(/C=C/c3ccccc3)nc3ccc(I)cc3c2=O)cc1`, the Ratio IC50 in the assay listed under Rattus norvegicus [1] was found to be 6; in the assay listed under Rattus norvegicus [4], 13. Further, the IC50 was 4 µM in assay [2]; 23 µM on Glutamate receptor 1; 66 µM in assay [3]; 13 µM in assay [5]; 53 µM in assay [6].
As for `O=C(O)c1ccc(-n2c(/C=C/c3cccc([N+](=O)[O-])c3)nc3ccc(Br)cc3c2=O)cc1`, the results for the Ratio IC50 in the assay listed under Rattus norvegicus [1] and in the assay listed under Rattus norvegicus [4] were 8 and 17, respectively. For the same compound, the IC50 in assay [2] came to 1 µM; at Glutamate receptor 1 it was 8 µM; in assay [3], 13 µM; in assay [5], 2 µM; in assay [6] it was 17 µM.
`COc1ccc(/C=C/c2nc3ccccc3c(=O)n2-c2ccc(C(=O)O)cc2)cc1`: the Ratio IC50 in the assay listed under Rattus norvegicus [1] was 8; in the assay filed under Rattus norvegicus [4], 3. The 50% inhibitory concentration (IC50) in assay [2] worked out at 31 µM; at Glutamate receptor 1, 250 µM; in assay [3], 98 µM; in assay [6] it was 100 µM.
On to `O=c1c2cc(I)ccc2nc(/C=C/c2cccnc2)n1-c1ccc([N+](=O)[O-])cc1`, for which the Ratio IC50 in the assay listed under Rattus norvegicus [1] and in the assay listed under Rattus norvegicus [4] was 1 in each case. Also, the IC50 in assay [2] was 218 µM; on Glutamate receptor 1 it was greater than 300 µM; in assay [3], greater than 300 µM; in assay [5], 204 µM; in assay [6], greater than 300 µM.
Turning to `COc1cccc(-n2c(/C=C/c3cccnc3)nc3ccc(I)cc3c2=O)c1`, the Ratio IC50 in the assay filed under Rattus norvegicus [1] and in the assay listed under Rattus norvegicus [4] was 1 in each case. Besides, the IC50 (on Glutamate receptor 1; in assay [3]; in assay [5]; in assay [6]) was greater than 300 µM each time.
For `O=c1c2ccccc2nc(/C=C/c2cccnc2)n1-c1ccccc1`, the Ratio IC50 in the assay listed under Rattus norvegicus [1] came out at 2; in the assay filed under Rattus norvegicus [4] it was 1. For the same compound, the IC50 in assay [2] is 35 µM; at Glutamate receptor 1 it was 74 µM; in assay [3], 51 µM; in assay [5] it was 140 µM; in assay [6] it was 40 µM.
Take `O=C(O)c1ccc(-n2c(/C=C/c3cccc([N+](=O)[O-])c3)nc3ccc(-c4cccs4)cc3c2=O)cc1`: the Ratio IC50 was determined as 93 in the assay filed under Rattus norvegicus [1] and 52 in the assay listed under Rattus norvegicus [4]. The IC50 turned out to be 3 µM in assay [2]; 280 µM on Glutamate receptor 1; 129 µM in assay [3]; 5 µM in assay [5]; 157 µM in assay [6].
As to `O=C(O)c1ccc(-n2c(/C=C/c3cccc([N+](=O)[O-])c3)nc3cc(Cl)ccc3c2=O)cc1`, the figures for the Ratio IC50 in the assay listed under Rattus norvegicus [1] and in the assay listed under Rattus norvegicus [4] were 3 and 2, respectively. The IC50 in assay [2] was 15 µM; at Glutamate receptor 1 it was 41 µM; in assay [3], 52 µM; in assay [5] it was 16 µM; in assay [6], 32 µM.
As to `O=C(O)c1ccc(-n2c(/C=C/c3cccnc3)nc3ccc(I)cc3c2=O)cc1`, the figures for the Ratio IC50 in the assay filed under Rattus norvegicus [1] and in the assay listed under Rattus norvegicus [4] were 15 and 7, respectively. The IC50 is 4 µM in assay [2]; 61 µM at Glutamate receptor 1; 31 µM in assay [3]; 6 µM in assay [5]; 26 µM in assay [6].
For `COc1ccc2nc(/C=C/c3cccc([N+](=O)[O-])c3)n(-c3ccc(C(=O)O)cc3)c(=O)c2c1`, the results for the Ratio IC50 in the assay listed under Rattus norvegicus [1] and in the assay filed under Rattus norvegicus [4] were greater than 100 and 76, respectively. Also, the IC50 in assay [2] is 3 µM; at Glutamate receptor 1, greater than 300 µM; in assay [3], greater than 300 µM; in assay [5] it was 6 µM; in assay [6], 229 µM.
`COc1cccc(/C=C/c2nc3ccc(OC)cc3c(=O)n2-c2ccc(C(=O)O)cc2)c1`: the Ratio IC50 was found to be 24 in the assay filed under Rattus norvegicus [1] and 8 in the assay listed under Rattus norvegicus [4]. The concentration for half-maximal inhibition (IC50) worked out at 9 µM in assay [2]; 220 µM at Glutamate receptor 1; 109 µM in assay [3]; 18 µM in assay [5]; 73 µM in assay [6].
Take `O=C(O)c1ccc(-n2c(/C=C/c3cccc([N+](=O)[O-])c3)nc3cc4c(cc3c2=O)OCCO4)cc1`: the Ratio IC50 in the assay listed under Rattus norvegicus [1] and in the assay listed under Rattus norvegicus [4] was 1 in each case. Further, the IC50 in assay [2] was 213 µM; at Glutamate receptor 1 it was greater than 300 µM; in assay [3], greater than 300 µM; in assay [5], 281 µM.
On to `Cc1ccccc1/C=C/c1nc2ccccc2c(=O)n1-c1ccc(C(=O)O)cc1`, for which the Ratio IC50 in the assay filed under Rattus norvegicus [1] and in the assay filed under Rattus norvegicus [4] was 1 in each case. Also, the IC50 was found to be 81 µM in assay [2], 62 µM on Glutamate receptor 1, 93 µM in assay [3] and 86 µM in assay [6].
Consider `O=C(O)c1ccc(-n2c(/C=C/c3ccc(O)cc3)nc3ccccc3c2=O)cc1`, for which the Ratio IC50 in the assay filed under Rattus norvegicus [1] turned out to be 3; in the assay listed under Rattus norvegicus [4], 1. Besides, the IC50 was 36 µM in assay [2], 110 µM at Glutamate receptor 1, 35 µM in assay [3] and 38 µM in assay [6].
Consider `O=C(O)c1ccc(-n2c(/C=C/c3cccc([N+](=O)[O-])c3)nc3ccc(Cl)cc3c2=O)cc1`, for which the figures for the Ratio IC50 in the assay listed under Rattus norvegicus [1] and in the assay filed under Rattus norvegicus [4] were 7 and 16, respectively.
For the compound `O=C(O)c1ccc(-n2c(/C=C/c3ccccc3O)nc3ccccc3c2=O)cc1`, the Ratio IC50 in the assay filed under Rattus norvegicus [1] stood at 2; in the assay listed under Rattus norvegicus [4], 1. For the same compound, the IC50 in assay [2] came to 18 µM; on Glutamate receptor 1 it was 36 µM; in assay [3] it was 18 µM; in assay [6], 20 µM.
Take `O=C(O)c1ccc(-n2c(/C=C/c3ccccc3)nc3ccccc3c2=O)cc1`: the Ratio IC50 in the assay filed under Rattus norvegicus [1] stood at 1; in the assay listed under Rattus norvegicus [4], 3. For the same compound, the IC50 in assay [2] stood at 33 µM; at Glutamate receptor 1, 25 µM; in assay [3], 85 µM; in assay [6], 84 µM.
For the compound `O=C(O)c1ccc(-n2c(/C=C/c3cccc(O)c3)nc3ccccc3c2=O)cc1`, the values for the Ratio IC50 in the assay filed under Rattus norvegicus [1] and in the assay filed under Rattus norvegicus [4] were 1 and 3, respectively. For the same compound, the IC50 in assay [2] is 17 µM; at Glutamate receptor 1 it was 24 µM; in assay [3] it was 30 µM; in assay [6] it was 52 µM.
Regarding `O=C(O)c1ccc(-n2c(/C=C/c3cccc(C(F)(F)F)c3)nc3ccccc3c2=O)cc1`, the Ratio IC50 came to 2 in the assay filed under Rattus norvegicus [1] and 1 in the assay listed under Rattus norvegicus [4]. In addition, the IC50 in assay [2] was 12 µM; on Glutamate receptor 1, 22 µM; in assay [3], 26 µM; in assay [6], 13 µM.
Consider `COc1ccccc1/C=C/c1nc2ccccc2c(=O)n1-c1ccc(C(=O)O)cc1`, for which the results for the Ratio IC50 in the assay listed under Rattus norvegicus [1] and in the assay filed under Rattus norvegicus [4] were 2 and 6, respectively. The concentration for half-maximal inhibition (IC50) came to 16 µM in assay [2], 38 µM on Glutamate receptor 1, 51 µM in assay [3] and 88 µM in assay [6].
`O=C(O)c1ccc(-n2c(/C=C/c3ccc(C(F)(F)F)cc3)nc3ccccc3c2=O)cc1`: the Ratio IC50 in the assay filed under Rattus norvegicus [1] came out at 16; in the assay listed under Rattus norvegicus [4], 4. The IC50 in assay [2] stood at 15 µM; on Glutamate receptor 1, 233 µM; in assay [3], 55 µM; in assay [6] it was 61 µM.
Take `O=C(O)c1ccc(-n2c(/C=C/c3cccc([N+](=O)[O-])c3)nc3ccc(F)cc3c2=O)cc1`: the Ratio IC50 came out at 1 in the assay listed under Rattus norvegicus [1] and 5 in the assay listed under Rattus norvegicus [4]. Besides, the IC50 amounted to 7 µM in assay [2], 7 µM on Glutamate receptor 1, 33 µM in assay [3] and 36 µM in assay [6].
